Data on 52 molecules can be found in ChEMBL document CHEMBL1128173, “Synthesis and structure-activity relationships of substituted 1,4-dihydroquinoxaline-2,3-diones: antagonists of N-methyl-D-aspartate (NMDA) receptor glycine sites and non-NMDA glutamate receptors” (J Med Chem, 1995).

Some results are limits rather than exact numbers.

A short description of test [1]: Selectivity for glycine site.
In test [2] the target is Glutamate receptor ionotropic, AMPA (Rattus norvegicus) (UniProt P19491+P19492+P19493+P19490). The experiment in a line: Binding affinity against rat brain Non N-methyl-D-aspartate glutamate receptor glutamate site expressed in Xenopus oocyte. The method, boiled down:
(§1)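 Oocytes expressing whole rat brain poly(A)+ RNA (~50 ng injected), voltage-clamped with two electrodes 3–10 days after injection and perfused with Ringer pH 7.4. Antagonist perfused ~30 s before agonist, with washout over 1–5 min. Non-NMDA IC50 estimated from partial (three- or four-point) concentration-inhibition curves fit to a logistic equation with a slope factor. Final DMSO 0.03–0.3%.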

For test [3], the target named is Glutamate receptor ionotropic, NMDA 1 (Rattus norvegicus) (UniProt P35439). The experiment in a line: The compound was tested for binding affinity against NMDA receptor glycine site in Xenopus oocyte. The method, boiled down:
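Xenopus stage V–VI oocytes injected with ~50 ng rat whole-brain poly(A)+ RNA; two-electrode voltage clamp at −70 mV, 3–10 days post-injection, frog Ringer pH 7.4. NMDA fixed at 100 µM, glycine 1 µM; antagonist pre-applied ~30 s with glycine. Amplitude read at the slow second-phase peak; IC50 from 3–4-point inhibition curves fit with slope factor.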

For another test, the species on record is Rattus norvegicus. The experiment in a line: The compound was tested for binding affinity against Non N-methyl-D-aspartate glutamate receptor glutamate site expressed in Xenopus oocyte. The method, boiled down: as §1

Turning to `Oc1nc2cc(C(F)(F)F)cc(Cl)c2nc1O`, the Selectivity in test [1] stood at 7.1. The same molecule came in with a Kb in test [2] of 3.7 µM.
On the same counts, the results for `O=[N+]([O-])c1c(Cl)c(Br)cc2nc(O)c(O)nc12` are 170 and 1.24 µM.
Regarding `Oc1nc2cc(Br)cc(C(F)(F)F)c2nc1O`, the Selectivity in test [1] was found to be 14. The same molecule yielded a Kb in test [2] of 3.4 µM.
Turning to `Oc1nc2cc(C(F)(F)F)cc(C(F)(F)F)c2nc1O`, in test [1], the Selectivity amounted to 4.9. In addition, the Kb in test [2] is 2.21 µM.
The matching figures for `O=[N+]([O-])c1c(Br)ccc2nc(O)c(O)nc12`: 28 and 36.3 µM.
Regarding `O=[N+]([O-])c1c(F)c(Br)cc2nc(O)c(O)nc12`, the Selectivity in test [1] came to 35. Further, the Kb in test [2] was found to be 1.4 µM.
Take `Oc1nc2cc(C(F)(F)F)cc(Br)c2nc1O`: the Selectivity in test [1] was 4.2. In test [2], this molecule registered a Kb of 4.29 µM.
In test [1], `Oc1nc2cc(Cl)c(Cl)c(Br)c2nc1O` registered a Selectivity of 43. Besides, the Kb in test [2] came out at 4.11 µM.
The matching figures for `O=[N+]([O-])c1c(Cl)ccc2nc(O)c(O)nc12`: 74 and 36.4 µM.
For `Nc1c(C(F)(F)F)cc(Cl)c2nc(O)c(O)nc12`, the Kb in test [2] turned out to be 63.4 µM.
In the case of `O=[N+]([O-])c1c(F)c(Cl)cc2nc(O)c(O)nc12`, the Selectivity in test [1] worked out at 81. In test [2], the Kb was found to be 1.61 µM.
In the case of `O=[N+]([O-])c1c(Cl)cc2nc(O)c(O)nc2c1[N+](=O)[O-]`, the Selectivity in test [1] amounted to 24. Moreover, the Kb in test [3] amounted to 0.042 µM; in the test filed under Rattus norvegicus, 0.99 µM.
As to `CC(=O)Nc1c(Cl)c(Cl)cc2nc(O)c(O)nc12`, the Selectivity in test [1] was 23. Also, in test [2], the Kb was 5.57 µM.
`Oc1nc2ccccc2nc1O`: the Selectivity in test [1] was 5.9. The same molecule had a Kb in test [2] of 98.2 µM.
On the same counts, the results for `Oc1nc2cc(Cl)c(C(F)(F)F)cc2nc1O` are 9.8 and 2.55 µM.
In test [1], `O=[N+]([O-])c1c(Br)c(F)cc2nc(O)c(O)nc12` showed a Selectivity of 35. The molecule also yielded a Kb in test [2] of 3.45 µM.
In the case of `Oc1nc2cc(Br)c(C(F)(F)F)cc2nc1O`, the Selectivity in test [1] amounted to 5.7. The molecule further had a Kb in test [2] of 1.49 µM.
The matching figures for `Oc1nc2cc(Cl)c(Cl)c(C(F)(F)F)c2nc1O`: 14 and 2.66 µM.
For the molecule `Oc1nc2cc(F)c(Cl)c(F)c2nc1O`, the Selectivity in test [1] was 7.3. This molecule came in with a Kb in test [2] of 13.2 µM.
On the same counts, the results for `O=[N+]([O-])c1ccc2nc(O)c(O)nc2c1` are 0.7 and 1.67 µM.
On to `O=[N+]([O-])c1c(Br)c(C(F)(F)F)cc2nc(O)c(O)nc12`, for which the Selectivity in test [1] stood at 17. The Kb in test [2] worked out at 0.47 µM.
In test [1], `O=c1[nH]c2cc(Cl)c(Cl)c([N+](=O)[O-])c2[nH]c1=O` yielded a Selectivity of 254. In test [2], this molecule gave a Kb of 1.5 µM.
The matching figures for `Oc1nc2cc(C(F)(F)F)c(Cl)c(Cl)c2nc1O`: 6.5 and 1.23 µM.
The matching figures for `Oc1nc2cc(Cl)c(Cl)cc2nc1O`: 13 and 4.81 µM.
Turning to `O=[N+]([O-])c1c(F)c(Cl)c(F)c2nc(O)c(O)nc12`, the Selectivity in test [1] came out at 23. Moreover, the Kb in test [2] came out at 6.56 µM.
Molecule `O=[N+]([O-])c1c(Cl)c(C(F)(F)F)cc2nc(O)c(O)nc12` yielded a Selectivity in test [1] of 15. This molecule showed a Kb in test [2] of 0.55 µM.
The matching figures for `Oc1nc2cc(F)c(F)c(Cl)c2nc1O`: 10 and 17.9 µM.
In test [2], `O=[N+]([O-])c1c(C(F)(F)F)cc(Cl)c2nc(O)c(O)nc12` yielded a Kb of over 30 µM.
Regarding `O=[N+]([O-])c1cc(C(F)(F)F)cc2nc(O)c(O)nc12`, the Selectivity in test [1] is 13. The molecule also had a Kb in test [2] of 4.13 µM.
`Oc1nc2cc(Br)c(Br)cc2nc1O` showed a Selectivity in test [1] of 19. The molecule further had a Kb in test [2] of 4.05 µM.
Take `O=[N+]([O-])c1cc2nc(O)c(O)nc2cc1Cl`: in test [1], the Selectivity was 2.3. In test [2], this molecule showed a Kb of 0.64 µM.
In test [1], `Oc1nc2ccc(Br)cc2nc1O` returned a Selectivity of 4.7. The molecule also showed a Kb in test [2] of 11.2 µM.
The matching figures for `Oc1nc2cc(F)c(F)c(F)c2nc1O`: 5.4 and 30.4 µM.
For the molecule `O=[N+]([O-])c1c(Br)c(Cl)cc2nc(O)c(O)nc12`, the Selectivity in test [1] is 120. For the same molecule, in test [2], the Kb is 0.95 µM.
On the same counts, the results for `O=[N+]([O-])c1cc(Cl)cc2nc(O)c(O)nc12` are 16 and 8.02 µM.
The matching figures for `Oc1nc2cc(F)c(Cl)cc2nc1O`: 4.5 and 10.8 µM.
In turn, `Oc1nc2c(F)c(F)c(F)c(F)c2nc1O` gave a Selectivity in test [1] of 8. Moreover, the Kb in test [2] came out at 26.6 µM.
Turning to `Oc1nc2cc(Cl)cc(C(F)(F)F)c2nc1O`, the Selectivity in test [1] was determined as 7.6. Further, the Kb in test [2] was determined as 4.67 µM.
As for `Oc1nc2cc(F)c(F)cc2nc1O`, the Selectivity in test [1] is 4.5. Moreover, the Kb in test [2] was 21.5 µM.
Turning to `Oc1nc2cc(Br)cc(Br)c2nc1O`, the Selectivity in test [1] was 6.8. Also, the Kb in test [2] amounted to 6.01 µM.
The matching figures for `Oc1nc2cc(Cl)c(Br)cc2nc1O`: 16 and 5.7 µM.
`O=[N+]([O-])c1c(F)c(F)cc2nc(O)c(O)nc12` showed a Selectivity in test [1] of 19. This molecule also registered a Kb in test [2] of 6.01 µM.
Molecule `Oc1nc2ccc(Cl)cc2nc1O` displayed a Selectivity in test [1] of 6.3. In test [2], this molecule came in with a Kb of 16.4 µM.
On to `Oc1nc2cc(Cl)cc(Cl)c2nc1O`, for which the Selectivity in test [1] is 13. The same molecule displayed a Kb in test [2] of 9.27 µM.
The matching figures for `O=[N+]([O-])c1c(Cl)c(Cl)c(Cl)c2nc(O)c(O)nc12`: 11 and 14.1 µM.
Consider `Nc1c(Cl)c(Cl)cc2nc(O)c(O)nc12`, for which, in test [1], the Selectivity came out at 88. For the same molecule, the Kb in test [2] amounted to 5.19 µM.
For the molecule `Oc1nc2cc(F)cc(C(F)(F)F)c2nc1O`, the Selectivity in test [1] stood at 4.8. In test [2], this molecule registered a Kb of 16.3 µM.
The matching figures for `Oc1nc2cc(F)c(C(F)(F)F)cc2nc1O`: 1.5 and 3.78 µM.
`O=[N+]([O-])c1c(Br)c(Br)cc2nc(O)c(O)nc12`: in test [1], the Selectivity worked out at 140. This molecule also yielded a Kb in the test listed under Rattus norvegicus of 0.89 µM.
The molecule `Oc1nc2cc(Cl)c(Cl)c(Cl)c2nc1O` displayed a Selectivity in test [1] of 51. Besides, the Kb in test [2] is 4.19 µM.
`Nc1c(Br)c(Br)cc2nc(O)c(O)nc12`: in test [1], the Selectivity turned out to be 66. The molecule also returned a Kb in test [2] of 3.32 µM.
As for `O=[N+]([O-])c1cccc2nc(O)c(O)nc12`, the Selectivity in test [1] was over 5.8. For the same molecule, the Kb in test [2] is over 100 µM.
